According to ChEMBL document CHEMBL1138087, “Synthesis and evaluation of N-aryl pyrrolidinones as novel anti-HIV-1 agents. Part 1” (Bioorg Med Chem Lett, 2006):

Legend:
[1] = test system: Human immunodeficiency virus 1; assay: Antiviral activity against HIV1 K103N mutant; format: functional, organism-based
How it was run: (§1)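 HEK 293T cells grown in DMEM with 10% FBS and Pen/Strep/Glutamine. Cells seeded at 700 cells/well and cultured 24 h at 37 °C under 5% CO₂. Compounds serially diluted in DMSO were added and incubated 1 h at 37 °C. Cells were then infected with HIV reporter virus at MOI ~1.0 and cultured a further 48 h at 37 °C. Read-out was luciferase activity (Bright-Glo).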

[2] = test system: Human immunodeficiency virus 1; assay: Selectivity for wild type HIV1 virus over HIV1 Y181C mutant; format: functional
[3] = test system: Human immunodeficiency virus 1; assay: Antiviral activity against HIV1 L100I mutant; format: functional, organism-based; how it was run: as §1
[4] = test system: Human immunodeficiency virus 1; assay: Antiviral activity against HIV1 K103N/L100I mutant; format: functional, organism-based; how it was run: as §1
[5] = test system: Human immunodeficiency virus 1; assay: Selectivity for wild type HIV1 virus over HIV1 K103N/L100I mutant; format: functional
HEK293 = assay: Cytotoxicity against HEK293T cells; format: functional; conditions: Homo sapiens
How it was run: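 293T cells seeded at 700 cells/well and cultured 24 h at 37 °C under 5% CO₂. Serially diluted compound in DMSO added to uninfected cells, then a further 48 h at 37 °C. Viability read by fluorescence after Alamar Blue (diluted 1:1 in DMEM) and 4 h at room temperature.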

[6] = test system: Human immunodeficiency virus 1; assay: Antiviral activity against HIV1 Y181C mutant; format: functional, organism-based; how it was run: as §1
[7] = test system: Human immunodeficiency virus 1; assay: Selectivity for wild type HIV1 virus over HIV1 L100I mutant; format: functional
[8] = test system: Human immunodeficiency virus 1; assay: Selectivity for wild type HIV1 virus over HIV1 K103N mutant; format: functional
[9] = test system: Human immunodeficiency virus 1; assay: Antiviral activity against wild type HIV1 virus; format: functional, organism-based
How it was run: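 HEK 293T cells grown in DMEM with 10% FBS and Pen/Strep/Glutamine. Seeded at 700 cells/well, cultured 24 h at 37 °C under 5% CO₂. Serially diluted compound in DMSO added, then 1 h at 37 °C. HIV reporter virus added at MOI about 1.0, cells cultured a further 48 h at 37 °C. Luciferase read-out with Bright-Glo reagent.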

[10] = molecular target: Human immunodeficiency virus type 1 reverse transcriptase (Human immunodeficiency virus 1, UniProt Q72547); assay: Inhibition of HIV1 reverse transcriptase

Row | SMILES | EC50 [1] | Selectivity ratio [2] | EC50 [3] | EC50 [4] | Selectivity ratio [5] | CC50 (HEK293) | EC50 [6] | Selectivity ratio [7] | Selectivity ratio [8] | EC50 [9] | IC50 [10]
1 | COc1cccc(S(=O)(=O)Nc2cccc(N3C[C@@H](c4ccc(OC)c(OC5CCCC5)c4)CC3=O)c2)c1 | 0.656 µM | 40 | 0.033 µM | 0.076 µM | 3 | > 10 µM | 0.99 µM | 1.3 | 26 | 0.025 µM | –
2 | COc1ccc([C@H]2CC(=O)N(c3cccc(NS(=O)(=O)c4ccccc4Br)c3)C2)cc1OC1CCCC1 | 0.292 µM | 19 | 0.016 µM | 0.022 µM | 0.52 | > 10 µM | 0.794 µM | 0.38 | 6.9 | 0.042 µM | –
3 | Cc1ccnc2c1NC(=O)c1cccnc1N2C1CC1 [NEVIRAPINE] | 5.05 µM | > 200 | 0.164 µM | 4.39 µM | 88 | > 10 µM | > 10 µM | 3.2 | 101 | 0.05 µM | –
4 | COc1ccc([C@H]2CC(=O)N(c3cccc(N)c3)C2)cc1OC1CCCC1 | – | – | – | – | – | > 10 µM | – | – | – | 0.125 µM | 2 µM
5 | COc1ccc([C@H]2CC(=O)N(c3cccc(NS(=O)(=O)c4ccccc4C)c3)C2)cc1OC1CCCC1 | 0.117 µM | 10 | 0.01 µM | 0.017 µM | 0.7 | > 10 µM | 0.246 µM | 0.42 | 4.9 | 0.024 µM | –
6 | COc1ccc([C@H]2CC(=O)N(c3cccc(NS(=O)(=O)c4ccccc4Cl)c3)C2)cc1OC1CCCC1 | 0.17 µM | 13 | 0.019 µM | 0.028 µM | 0.67 | > 10 µM | 0.557 µM | 0.45 | 4 | 0.042 µM | –
7 | COc1ccc([C@H]2CC(=O)N(c3cccc(NS(=O)(=O)c4cccc(Br)c4)c3)C2)cc1OC1CCCC1 | 0.923 µM | 32 | 0.053 µM | 0.083 µM | 1.1 | > 10 µM | 2.26 µM | 0.74 | 13 | 0.071 µM | –
